Screens as filed in PubChem BioAssay.
This is a sample that favours compounds with a hit; in the whole collection about 0.97% have one here.
Mdm2 ligase inh: blocks human Mdm2 ubiquitin ligase activity; Q00987; cell-based MDM2 ubiquitination luciferase reporter, 2 h; 0 = plate control, 100 = twice control, blank-subtracted; signal enhancement, % at 5 µM; 210,000 tested, 0.11% active;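 active means signal enhancement of 30% or more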;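 further: luminescence tracks abundance of the self-degrading MDM2-luciferase fusion protein; higher signal means inhibition of MDM2 E3 ligase activity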
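system = mammalian cells stably expressing self-ubiquitinating, self-degrading MDM2 E3–luciferase fusion | quantity = 2000 cells per well seeded | incubation = 4 h cell settling then 2 h compound exposure, 37 °C | signal = SteadyLite luminescence, 15 min reagent step | benchmarks = plate control and blank wells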
Dynein transport: blocks dynein driven cargo transport along microtubules; 3617.4 mouse cells, GR-EGFP nuclear translocation imaging; test concentration mostly 20 µM; stimulated with dexamethasone, 1 µM; hits give low values; 220,000 tested, 0.47% active; AID 1381; z-score, hits read low;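 active means plate z-score of nuclear minus cytoplasmic receptor signal below a set negative limit, without overly bright fluorescence or cell loss, cut at about -3.5 in these data, passing the limit was not always enough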;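 further: z-score of nuclear minus cytoplasmic ring GR-EGFP intensity difference per well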
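medium = tetracycline-free induction medium containing charcoal-stripped FBS | also added = 1.0 µM final dexamethasone stimulus | schedule = 48 h induction, 1 h compound, 30 min dex at 37 °C | technique = fixed, Hoechst-stained cells imaged at 10x for EGFP | measure = GR-EGFP nuclear translocation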
L929 necroptosis: blocks zVAD induced death of L929 cells | L929 zVAD necroptosis rescue, ATP luminescence, 24 h; with zVAD 60 µM | viability rescue, % at 10 µM | 220,000 tested, 0.38% active;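 active means activation, scaled between plate controls, above about 75%, limit read from the data; inactive means activation under that limit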
Beta2AR agonist: human beta-2 adrenergic receptor agonism by FAP | Am2.2-beta2AR cells, FAP receptor internalization, flow cytometry | P07550 | response, % (no concentration beside the values) | 340,000 tested, 0.43% active | AID 504454;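 active means response above a set limit, near 3 SD of response in nonfluorescent compounds, cut at about 42% in these data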
Target sequence (P07550 whole entry, looked up): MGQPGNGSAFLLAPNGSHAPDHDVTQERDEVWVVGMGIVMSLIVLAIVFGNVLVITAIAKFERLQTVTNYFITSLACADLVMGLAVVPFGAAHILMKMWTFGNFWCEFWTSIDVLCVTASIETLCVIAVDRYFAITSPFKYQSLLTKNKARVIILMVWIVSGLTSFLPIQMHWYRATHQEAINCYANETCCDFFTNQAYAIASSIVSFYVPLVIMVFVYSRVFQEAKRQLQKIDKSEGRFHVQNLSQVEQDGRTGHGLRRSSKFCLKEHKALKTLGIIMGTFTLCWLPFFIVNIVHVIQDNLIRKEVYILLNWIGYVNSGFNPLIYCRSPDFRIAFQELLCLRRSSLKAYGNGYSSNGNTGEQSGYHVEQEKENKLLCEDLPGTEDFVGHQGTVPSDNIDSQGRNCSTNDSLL
TNF necrop inh: blocks TNF-alpha induced death of Jurkat FADD-/- cells; Jurkat FADD-/- TNF necroptosis rescue, ATP luminescence, 24 h; 0 = TNF only, 100 = no-TNF cells; activation (protection from cell death), % at 10 µM; 220,000 tested, 0.068% active;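 active means activation, meaning protection from cell death, of at least 50% relative to plate controls; inactive means activation below 50%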;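 further: necroptosis triggered by 40 ng/mL TNF-alpha added together with compound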
Dynein confirm: dynein cargo transport inhibition, confirmation | 1,000 tested, 69% active | shares compounds with Dynein transport | 3617.4 GR-EGFP nuclear translocation imaging, dexamethasone-induced | calls only at 20 µM;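 active means inhibition of receptor movement into the nucleus at or above a set limit in both runs, with normal cell brightness and cell count; inconclusive means limit reached in only one run, brightness and count normal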;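 further: dexamethasone at 1 µM final in well for 30 min; nuclear minus cytoplasmic GR-EGFP mean intensity difference in channel 2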
Each line names hits and unclear results; the compound was inactive in the other large screens (follow-up assays come after a bar, where shown).

COc1ccc(C/C(C)=N/NC(=S)Nc2ccccc2)cc1	none
CCN(C[C@H]1N[C@@](C)(C(=O)OC)[C@H]2C(=O)N(C)C(=O)[C@@H]12)S(=O)(=O)c1ccccc1	none (no result: Mdm2 ligase inh, Dynein transport, L929 necroptosis, TNF necrop inh)
O=S(=O)(c1ccccc1)c1ncc(C(F)(F)F)cc1Cl	Dynein transport -6.4 | Dynein confirm active
O=C1c2ccccc2C(=O)N1n1cccc1	none
Cc1ccccc1NC(=O)COC(=O)c1ccc(S(C)(=O)=O)c([N+](=O)[O-])c1	Dynein transport -4.4 | Dynein confirm active
COC(=O)c1ccccc1NC(=O)Nc1cc(C)ccn1	none
O=C1CS/C(=N/N=C/c2ccccc2OS(=O)(=O)c2ccccc2)N1	none
O=C(c1ccc(Cl)cc1)c1c[nH]c(C(=O)C(Cl)(Cl)Cl)c1	Dynein transport -3.7 | Dynein confirm active
O=C1C=CC(=O)N1c1cccc(-c2ccccc2)c1	Dynein transport -3.8, Beta2AR agonist 97 | Dynein confirm inactive
Cc1ccc(Cn2cc(/C=N/Nc3ccc([N+](=O)[O-])cn3)c3ccccc32)cc1	none | Dynein confirm active
CCCNC(=S)N(Cc1ccccc1)Cc1nc2ccccc2c(=O)[nH]1	none
CN(C)S(=O)(=O)c1ccc(N2CCCC2)c(C(=O)N2CCN(S(=O)(=O)c3ccc(F)cc3)CC2)c1	none (no result: Mdm2 ligase inh, Dynein transport, L929 necroptosis, TNF necrop inh)
COc1ccc2[nH]c(=O)c(CN(Cc3cccnc3)C(=S)NCC3CCCO3)cc2c1 (stereo unspecified)	none
COc1cccc(-n2nnnc2S(C)(=O)=O)c1	Dynein transport -4.5 | Dynein confirm active
O=c1c2ccccc2ncn1-c1ccc2c(c1)OCCO2	none
CCCCS(=O)CC(CS(=O)CCCC)OC(=O)c1ccc(C)cc1 (stereo unspecified)	none
Cn1c(CCNC(=O)OC(C)(C)C)n[nH]c1=S	none
COc1cccc(C(=O)C(C#N)=C(SC)SC)c1	Dynein transport -4.5 | Dynein confirm active
O=C(Nc1ccc(O)cc1)c1c(O)c2c([nH]c1=O)CCCC2	none
COc1cccc(C(=O)Oc2ccccc2/C=C\C(=O)c2cc3ccccc3o2)c1	Dynein transport -4 | Dynein confirm active
CCOC(=O)c1c2ccc(OCC(=O)N/N=C/c3ccc(Cl)cc3)cc2n2ccccc12	none (no result: Beta2AR agonist) | Dynein confirm inactive
CN(C#N)c1nc(Cl)nc(Nc2cccc(Cl)c2)n1	none
CCn1c(=O)c([N+](=O)[O-])c(Cl)c2ccccc21	Dynein transport -6.1, Beta2AR agonist 77 | Dynein confirm active
CSC(SC)=C(C#N)C(=O)c1ccccc1	Dynein transport -4.8, Beta2AR agonist 70 | Dynein confirm active
N#Cc1nccnc1S(=O)(=O)c1cccs1	Dynein transport -5.6 | Dynein confirm active
Cc1ccc2nc(/C(C#N)=C\c3ccc(N4CCOCC4)o3)[nH]c2c1	none | Dynein confirm active
COc1ccc(N2C(=O)CC(Sc3nnnn3-c3ccc(F)cc3)C2=O)cc1 (stereo unspecified)	none | Dynein confirm active
Cc1ccc(OCC(=O)c2cc(C)c(C)cc2C)c([N+](=O)[O-])n1	none
Cc1oc(/C=N/NC(=O)CC2(C)OCCO2)cc1Br	none
Cc1ccc(NC(=O)c2cc(-c3ccc(C)o3)nc3ccccc23)cc1	none
COc1ccc(-c2cc(C(F)(F)F)nc(S(=O)(=O)CCCC(=O)Nc3cccc(O)c3)n2)cc1OC	Dynein transport -5.6 (no result: Beta2AR agonist) | Dynein confirm active
CCc1ccc(C(=O)c2ccccc2C(=O)O)s1	none
COc1ccc(/C=C2\SC(N)=NC2=O)cc1	none (no result: Mdm2 ligase inh, Dynein transport, L929 necroptosis, TNF necrop inh)
CN(C)c1nc(OCCOC(=O)Nc2ccc(Cl)cc2Cl)nc(N(C)C)n1	none
COc1ccc(C(=O)C(CN2CCOCC2)c2ccccc2)cc1 (stereo unspecified)	none
O=C(NC12CC3CC(CC(C3)C1)C2)c1ccc(Br)o1	none (no result: Mdm2 ligase inh, Dynein transport, L929 necroptosis, TNF necrop inh)
CCN1C/C(=C/c2ccc(N3CCOCC3)cc2)C(=O)/C(=C/c2ccc(N3CCOCC3)cc2)C1	none | Dynein confirm active
COc1cc(/C=C2\SC(=O)NC2=O)ccc1Oc1ccc([N+](=O)[O-])cc1[N+](=O)[O-]	Dynein transport -3.8 | Dynein confirm inconclusive
CC1=CC(=O)c2ccccc2C1=O	none (no result: Mdm2 ligase inh)
Cn1c(=O)[nH]c(=O)c2c1nc([N+](=O)[O-])n2Cc1ccccc1	Dynein transport -4.9, Beta2AR agonist 67 | Dynein confirm active
CN(C)c1ccc(/C=C2\N=C(c3ccc(Cl)c([N+](=O)[O-])c3)NC2=O)cc1	none (no result: Beta2AR agonist) | Dynein confirm active
O=C(O)c1ccc(C(=O)C(=O)c2ccccc2)cc1	none (no result: Mdm2 ligase inh)
CSc1ncc(C(=O)Nc2ccc(Cl)cc2)c(C)n1	none (no result: Mdm2 ligase inh, Dynein transport, L929 necroptosis, TNF necrop inh)
CN(C)CCCN(C(=O)CCOc1ccccc1)c1nc2c(F)cccc2s1	Dynein transport -7.9 | Dynein confirm active
COc1ccccc1NC(=O)Nc1ccncc1	none
CC1=C/C(=N\OS(=O)(=O)c2ccccc2)C(C)=CC1=O	none
COc1cc(NC(=O)Cn2ncc(Cl)c(Cl)c2=O)c(C)cc1[N+](=O)[O-]	Dynein transport -3.8 | Dynein confirm active
CN(C)CCCN(C(=O)COc1ccccc1)c1nc2ccc(F)cc2s1	none
CC(C)Cn1c([N+](=O)[O-])nc2c1c(=O)[nH]c(=O)n2C	Dynein transport -7.3 | Dynein confirm active
CCCCNC1C(CC)C(CCC)C(C#N)(C#N)C1(C#N)C#N (stereo unspecified)	Dynein transport -3.6 | Dynein confirm active
CN(C)CCCN(C(=O)CCOc1ccccc1)c1nc2ccc(F)cc2s1	Dynein transport -3.5 | Dynein confirm inactive
N#CC1(C#N)C(c2ccccc2)OC23CCCCC2C1(C#N)C(=N)O3 (stereo unspecified)	Dynein transport -4.2 (no result: Mdm2 ligase inh) | Dynein confirm active
COc1ccccc1-c1cc(C(F)(F)F)nc(S(=O)(=O)CCCC(=O)O)n1	none
Cc1ccc(S(=O)(=O)Nc2ccc3c(c2)nc2n3CCN(Cc3ccccc3)C2)cc1	Dynein transport -3.5 | Dynein confirm inactive
CC1(C)CC(=O)C2=C(C1)Oc1ncn3nc(-c4cccnc4)nc3c1C2c1ccccc1 (stereo unspecified)	none (no result: Mdm2 ligase inh, Dynein transport, L929 necroptosis, TNF necrop inh)
COc1ccc(/C=C/C(=O)c2cc(F)ccc2OC(=O)c2ccccc2OC)cc1OC	Dynein transport -3.9 | Dynein confirm active
Cc1c(NC(C)c2ccccc2O)c(=O)n(-c2ccccc2)n1C (stereo unspecified)	none
COc1ccc(/C=C/C(=O)c2cc(Br)ccc2OC(=O)c2ccco2)cc1OC	Dynein transport -3.7 (no result: L929 necroptosis) | Dynein confirm active
